Assay outcomes from PubChem BioAssay.
Hits are enriched below; roughly 9.4% of the tested compounds scored in any of these assays.
L major viab: inhibitors of Leishmania major promastigote growth; AID 1063; inhibition, % at 10 µM; actives 9% (n = 200,000); Leishmania major promastigotes, resazurin fluorescence viability; in the data active means inhibition above about 50%;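 further: promastigotes grown with compound for 44 hours at 28 °C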
T cruzi repl: blocks replication of Trypanosoma cruzi | T. cruzi beta-gal in NIH3T3, luminescence, 90 h | inhibition, % (no concentration beside the values) | actives 1.4% (n = 300,000);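 active means mean inhibition across valid replicates above about 55%, limit read from the data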;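 further: signal also drops with host cell toxicity which is not excluded here; 0% = plate median of DMSO wells and 100% = zero luminescence signal; higher percent means less beta-gal luminescence so fewer parasites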
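assay system = mouse NIH/3T3 fibroblasts infected with β-gal-expressing T. cruzi Tulahuen C4 | input = 5,000 NIH/3T3 host cells per well | buffer or medium = DMEM plus 2% FBS | timing = 3 h host attachment, then at least 90 h co-culture | measured by = GalScreen luminescence, 60 min | evaluation = luminescence reflecting intracellular parasite burden, expressed as percent inhibition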
Beta cell apopt: blocks beta cell apoptosis; INS-1E cytokine-induced death, ATP luminescence, 48 h; percent of positive-control rescue, neutral wells zero; AID 435005; actives 0.8% (n = 300,000); protection from apoptosis, % (no concentration beside the values);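 active means Every replicate reaches about 75%, or at least half do and their mean reaches it too, limit read from the data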;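 further: 0% = cytokine-treated negative control wells and 100% = positive control rescue; higher means more ATP so stronger rescue from cytokine killing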
SKKanGAS inh: inhibitors of SKKanGAS S. pyogenes growth in kanamycin (SK-promoter or general growth effect); BacTiter-Glo, 6 h; inhibition, % at 7.5 µM; actives 1.3% (n = 300,000);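 active means mean replicate score, as percent of positive control median, at least 50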;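 further: strain carries kanamycin resistance gene driven by streptokinase promoter and grows in 40 µg/ml kanamycin; loss of luminescence reflects streptokinase promoter inhibition or plain growth inhibition; 0% = median of DMSO wells and 100% = positive control at its reference dose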
CSC inhib: cancer stem cell inhibition; inhibition, % at 7.5 µM; AID 2717; actives 1.1% (n = 300,000); cancer stem cell-like cells viability, luminescence; in the data active means inhibition above about 75%; tested in HMLE shEcad cells
Mdm2-MdmX inh: inhibitors of human Mdm2/MdmX interaction; O15151+Q00987; SaOS-2 split-luciferase Mdm2/MdmX complementation, luminescence; inhibition, % at 8 µM; actives 3% (n = 330,000);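 active means inhibition of at least 50% at 8 µM in the primary screen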
Target sequence (O15151 whole entry, looked up): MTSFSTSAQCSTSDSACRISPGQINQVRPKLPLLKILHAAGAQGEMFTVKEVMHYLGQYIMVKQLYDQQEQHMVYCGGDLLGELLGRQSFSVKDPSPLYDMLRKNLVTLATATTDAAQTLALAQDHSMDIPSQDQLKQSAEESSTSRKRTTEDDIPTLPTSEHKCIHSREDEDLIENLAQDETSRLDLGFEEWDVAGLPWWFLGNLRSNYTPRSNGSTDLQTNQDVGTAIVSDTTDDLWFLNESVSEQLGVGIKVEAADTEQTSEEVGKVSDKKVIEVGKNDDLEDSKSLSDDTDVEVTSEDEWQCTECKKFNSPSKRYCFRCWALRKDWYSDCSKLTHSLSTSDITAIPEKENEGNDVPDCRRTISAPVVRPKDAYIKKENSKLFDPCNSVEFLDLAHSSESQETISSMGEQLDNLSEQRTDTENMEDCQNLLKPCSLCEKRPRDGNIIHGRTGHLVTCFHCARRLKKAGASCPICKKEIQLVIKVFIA
Target sequence (Q00987 whole entry, looked up): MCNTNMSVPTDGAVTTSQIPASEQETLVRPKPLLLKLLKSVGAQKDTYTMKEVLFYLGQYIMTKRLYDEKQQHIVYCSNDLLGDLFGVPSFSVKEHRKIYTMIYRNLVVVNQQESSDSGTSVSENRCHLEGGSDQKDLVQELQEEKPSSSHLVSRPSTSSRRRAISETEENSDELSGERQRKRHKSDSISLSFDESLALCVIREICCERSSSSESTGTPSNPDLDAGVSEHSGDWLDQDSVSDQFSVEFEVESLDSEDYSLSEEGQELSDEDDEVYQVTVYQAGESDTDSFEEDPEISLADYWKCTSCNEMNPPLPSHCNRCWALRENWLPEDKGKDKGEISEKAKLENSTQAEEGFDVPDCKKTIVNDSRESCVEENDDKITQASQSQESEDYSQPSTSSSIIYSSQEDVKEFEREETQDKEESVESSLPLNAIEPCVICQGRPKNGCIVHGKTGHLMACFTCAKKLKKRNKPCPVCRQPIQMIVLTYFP
Mdm2-MdmX conf: human Mdm2/MdmX binding inhibition, confirmed | inhibition, % at 8 µM | actives 55% (n = 10,000) | luminescent assay | shares compounds with Mdm2-MdmX inh; in the data active means inhibition above about 40%
Full FLuc ctr: counter-screen for Mdm2/MdmX inhibitors: full-length luciferase | SaOS-2 full-length luciferase counterscreen, luminescence | inhibition, % at 8 µM | actives 77% (n = 6,200) | shares compounds with Mdm2-MdmX inh;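 active means mean inhibition at 8 µM reaching about 37%, which flags the compound as non-specific, limit read from the data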;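 further: p53-null SaOS-2 cells with luciferase driven by a doxycycline-inducible promoter; compound on cells about two nights before reading with doxycycline added after day one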
An asterisk follows results filed as active; u = inconclusive; x = no result shown.

SMILES | L major viab | T cruzi repl | Beta cell apopt | SKKanGAS inh | CSC inhib | Mdm2-MdmX inh | Mdm2-MdmX conf | Full FLuc ctr
O=C(COc1ccc(Br)cc1Cl)NC(=O)Nc1ccc2c(c1)OCCO2 | -4 | -12 | 0 | 6 | -1 | 53* | 5 | x
ON=C1c2cc(OCCN3CCCCC3)ccc2-c2ccc(OCCN3CCCCC3)cc21 | x | 61* | 14 | -2 | -15 | 97* | 70* | 91*
Cc1cc(SCC(=O)Nc2cccc(S(=O)(=O)N3CCOCC3)c2)nc2ccccc12 | 40 | 5 | 6 | 29 | -4 | 26 | x | x
Cn1cc([N+](=O)[O-])c(C(=O)Nc2ccc(-c3nc4ccccc4o3)cc2)n1 | x | 6 | -9 | x | 104* | 52* | 49* | 43*
COc1ccc(C(NC(=O)C(C)C)c2ccc3cccnc3c2O)cc1 (centres undefined) | x | 54 | 104* | 55* | 104* | 77* | 83* | 29
C=CCc1cccc(C2Nc3ccccc3C(=O)N2O)c1O (centres undefined) | -8 | -7 | 4 | 9 | x | 72* | 5 | x
O=C(N/N=C/c1ccc(O)c2ncccc12)c1cccc(Br)c1 | 100* | 60* | 109* | 15 | -1 | 87* | 55* | 32
CCN(CC)c1ccc(S(=O)(=O)N2CCOCC2)cc1NC(=O)Cn1nc(C)c([N+](=O)[O-])c1C | x | x | 0 | x | -9 | 7 | x | x
N/C(=N\OC(=O)c1cccc(Cn2cc(C(F)(F)F)ccc2=O)c1)c1ccccc1 | x | 3 | 113* | -4 | 9 | 68* | 24 | x
Cc1cccc(C(C#N)c2nc3ccccc3nc2C(F)(F)F)c1 (centres undefined) | 5 | -6 | 5 | 3 | -6 | 4 | x | x
COc1ccc(NC(=O)COc2cc(C)cc(C)c2)cc1S(=O)(=O)N1CCCCC1 | x | 27 | -4 | 5 | 3 | 62* | 75* | 51*
CC(C)C1N(C(N)=S)N=CC1(C)C (centres undefined) | x | 5 | -4 | -7 | 25 | 5 | x | x
COc1cc(NC(=S)N2CCN(CCO)CC2)c(OC)cc1Cl | -1 | -6 | -1 | 6 | -15 | 6 | x | x
COc1ccccc1N(Cc1ccccc1)S(=O)(=O)c1cccc(C(=O)Nc2cc(C)ccn2)c1 | x | 44 | -13 | 9 | 32 | 68* | 56* | 160*
CC(=O)Nc1ccc(CN2CCN(CCc3ccccc3)C(CCO)C2)cc1 (centres undefined) | 2 | 8 | -6 | -2 | -12 | -14 | x | x
COc1cc(NC(=O)c2cc(-c3ccc4c(c3)OCO4)on2)cc(OC)c1OC | x | 59* | -4 | -2 | 54 | 60* | 42* | 40*
COC(=O)C(=Cc1ccc(OCc2ccc([N+](=O)[O-])cc2)c(OC)c1)C(=O)OC | -4 | -15 | -9 | -2 | x | 92* | 8 | x
O=C(Nc1ccc(Cl)cc1)Nc1csc([N+](=O)[O-])c1 | x | 30 | 80* | 3 | 36 | 94* | 76* | 31
Cc1ccc(Cc2nnc(SCC(=O)Nc3ccccc3)n(N)c2=O)cc1 | x | 2 | x | 0 | -9 | 4 | x | x
COc1ccc([C@@]2(O)c3c(ccc(CC=C(C)C)c3O)NC(=O)[C@@H]2OC)cc1 | x | 12 | -2 | 14 | -5 | -15 | x | x
COc1cc(-c2noc(C)c2/C=C/c2ccc(OC(C)=O)cc2)cc(OC)c1OC | x | 35 | 15 | 10 | 109* | 84* | 90* | 94*
CCCCC(=O)NC(c1cccs1)c1cc(Cl)c2cccnc2c1O (centres undefined) | 98* | u | 94* | 67* | 120* | 85* | 75* | 28
COC(=O)c1ccc(NC(=O)c2nc(S(=O)(=O)Cc3cccc(C)c3)ncc2Cl)cc1 | x | -9 | 75* | 104* | 110* | 76* | 91* | 52*
COc1ccc(C(CNC(=O)c2cccc(NS(=O)(=O)c3ccc(C)c(F)c3)c2)N2CCOCC2)cc1 (centres undefined) | x | 0 | 1 | -5 | -1 | 21 | x | x
CC(C)n1cnc2c(Nc3cccc(F)c3)nc(NCCO)nc21 | x | 12 | -7 | 4 | -13 | 62* | 58* | 82*
SMILES | L major viab | T cruzi repl | Beta cell apopt | SKKanGAS inh | CSC inhib | Mdm2-MdmX inh | Mdm2-MdmX conf | Full FLuc ctr
CN(C(=S)NC(=O)C1(C)CC1(Cl)Cl)c1ccccc1 (centres undefined) | -4 | -27 | 1 | 6 | -7 | 17 | x | x
Cc1cccc2[nH]c(CN(C)Cc3nc(CC4CC4)no3)nc12 | -6 | -15 | -11 | -3 | 4 | 14 | x | x
O=C(C1=C[C@H](c2ccccc2)C[C@H](OCCCCO)O1)N1CCN(Cc2ccccc2)CC1 | -11 | u | -2 | -3 | -12 | -9 | x | x
O=C(O)Cc1ccc(S(=O)(=O)N2CCCC2)s1 | x | x | 4 | x | -17 | -3 | x | x
O=C(NCc1cccnc1)c1cccc(NS(=O)(=O)c2ccc(Br)cc2)c1 | x | -1 | 20 | 7 | -1 | 39 | x | x
CCN1C(=O)/C(=C/c2nc3ccccc3c(=O)n2-c2ccc(C)cc2)c2ccccc21 | 99* | 74* | -3 | 0 | 33 | 83* | 62* | 86*
Cc1onc(C(=O)N2CCN(C(c3ccccc3)c3ccccc3)CC2)c1[N+](=O)[O-] | -1 | 46 | -3 | 4 | 16 | 71* | 88* | 52*
Cc1ccc(C)c(NC(=O)NNC(=O)c2cc3ccccc3cc2O)c1 | x | -3 | -12 | 6 | 11 | 26 | x | x
CN(C)c1ccc(C2Nc3ccccc3C(=O)N2CCCN2CCOCC2)cc1 (centres undefined) | x | -2 | 1 | -6 | 2 | 28 | x | x
c1ccc(-n2ncc3c(NCCCN4CCOCC4)ncnc32)cc1 | -4 | -5 | -8 | 5 | -13 | -36 | x | x
O=c1c2cc(Cl)ccc2nc(-c2ccc([N+](=O)[O-])cc2)n1O | -12 | -4 | -3 | 5 | 50 | 20 | x | x
C/C(CC(C)(C)C1CCCCC1)=N\NC(N)=S | 100* | 56* | x | -6 | x | 56* | 6 | x
N/C(=N\c1nc(CSc2ccccn2)cc(=O)[nH]1)Nc1ccc(Cl)cc1Cl | x | 2 | 5 | -3 | x | 64* | 2 | x
C[C@@H]1CN([C@@H](C)CO)C(=O)c2cc(NC(=O)CCC(F)(F)F)ccc2O[C@H]1CN(C)S(=O)(=O)c1ccc(Cl)cc1 | x | x | -1 | x | -20 | 5 | x | x
COc1cccc(-c2ccc3ncnc(NCc4cccc(C)c4)c3c2)c1 | x | x | -11 | x | 45 | 35 | x | x
CCc1ccccc1Nc1nc(N)nc(COC(=O)c2cccn2C)n1 | 13 | 4 | -4 | -1 | 47 | 54* | 62* | 196*
COc1cc(/C=C/C(=O)/C=C(O)/C=C/c2ccc(O)c(OC)c2)ccc1O | x | x | 3 | x | 4 | 66* | 19 | x
C=CCOc1c(Cl)cc(CNCCC)cc1Cl | 12 | 15 | -3 | -4 | x | -1 | x | x
Oc1cc(-n2cccn2)c(O)cc1-n1cccn1 | x | 53 | -4 | 0 | -14 | x | x | x
Cc1ccc(Cn2ccc(NC(=O)c3cc(-c4cccc(Cl)c4)on3)n2)cc1 | 76* | 6 | 11 | 1 | 2 | 55* | 17 | x
